Assay results taken from article PMC10951545 (Heliyon, 2024).
Where a SMILES comes first, the peptide text is derived from it. Bridges are numbered along the chain shown (N, C = ends). [ ]: non-standard residue; d: D form. The star is where a group is joined. X1 = CC[C@H](C)CCCCC(=O)*; Dab = NCC[C@H](N)C(=O)O

How the values were obtained:
Complications = format: in vivo; conditions: number of patients (%)
Summary of the method: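 ICU patients with severe pulmonary infection were given IV polymyxin B sulfate as an approx. 1 h drip (loading 15,000 U/Kg, then 20,000 U/Kg/d in two doses), either alone or with CVVH (35 ml/kg/h, blood flow 200 ml/min). The incidence of skin pigmentation, nephrotoxicity and 28-day mortality was recorded per group, and the groups were compared.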

[1] = tested on: ventilator-associated pneumonia caused by multidrug-resistant bacteria; assay: Evaluation of clinical efficacy; format: in vivo, patients; conditions: control group (polymyxin B alone), n = 28
[2] = control group (polymyxin B alone), n = 28
[3] = observation group (polymyxin B + CRRT), n = 7

SMILES: CC[C@H](C)CCCCC(=O)N[C@@H](CCN)C(=O)N[C@H](C(=O)N[C@@H](CCN)C(=O)N[C@H]1CCNC(=O)[C@H]([C@@H](C)O)NC(=O)[C@H](CCN)NC(=O)[C@H](CCN)NC(=O)[C@H](CC(C)C)NC(=O)[C@@H](Cc2ccccc2)NC(=O)[C@H](CCN)NC1=O)[C@@H](C)O [polymyxin B] (X1-[Dab]T[Dab][Dab][Dab][dF]L[Dab][Dab]T; lactam 4-C)
- 28-day mortality (Complications; [2]): 8 (28.57)
- Nephrotoxicity (Complications; [2]): 6 (21.43)
- Skin pigmentation (Complications; [2]): 3 (10.71)
- 28-day mortality (Complications; [3]): 4 (57.14)
- Nephrotoxicity (Complications; [3]): 1 (14.29)
- Skin pigmentation (Complications; [3]): 2 (28.57)
- response rate [1]: 50.00%
